Experimental data taken from ChEMBL document CHEMBL3272070, “Cycloalkanoindoles. 1. Syntheses and antiinflammatory actions of some acidic tetrahydrocarbazoles, cyclopentindoles, and cycloheptindoles” (J Med Chem, 1976).
Activity calls are given as the source filed them. No cut-off for these calls is given here.

Key:
[1] = test system: Rattus norvegicus; assay: Chronic antiinflammatory activity against adjuvant-induced arthritis in rat assessed as decrease in volume of paw at 100 mg/kg, po administered for 9 days starting 14 days after adjuvant injection and continued until day 22 by therapeutic test; format: functional, organism-based; design: dose 100 mg/kg
Outline: (§1)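 Adjuvant arthritis was induced in groups of six rats by injecting Mycobacterium butyricum in mineral oil into the left hind foot pad. Oral dosing ran from day 14 to day 22 (nine doses). Injected-paw volume was measured by mercury displacement, and a decrease of ≥0.5 ml counted as a therapeutic effect. ED50 was derived by probit analysis of responder counts. The maximum screening dose was 100 mg/kg.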

[2] = test system: Rattus norvegicus; assay: Chronic antiinflammatory activity against adjuvant-induced arthritis in po dosed rat assessed as decrease in volume of paw administered for 9 days starting 14 days after adjuvant injection and continued until day 22 by therapeutic test; format: functional; outline: as §1
[3] = test system: Rattus norvegicus; assay: Acute antiinflammatory activity in po dosed rat assessed as inhibition of carrageenan-induced paw edema; format: functional
[4] = test system: Rattus norvegicus; assay: Ulcerogenicity in po dosed 24-hrs starved Charles-River rat assessed as lesions on stomach administered as single dose measured after 18 hrs; format: toxicity, organism-based; conditions: in vivo
Outline: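 Male Charles River rats were starved 24 h and given a single oral dose. After 18 h they were killed by ether inhalation and their stomachs examined for lesions (erosion or ulcer). UD50, the dose producing lesions in 50% of rats, was derived by probit analysis.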

[5] = species: Rattus norvegicus; assay: Ratio of ED50 for ulcerogenicity in 24-hrs starved Charles-River rat to ED50 for chronic antiinflammatory activity against adjuvant-induced arthritis in rat
Outline: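 Ratio of ulcerogenic UD50 to therapeutic ED50. UD50: single oral dose in 24 h-starved male Charles River rats, stomach lesions scored at 18 h. Therapeutic ED50: adjuvant-arthritic rats dosed orally days 14–22, with a ≥0.5 ml decrease in paw volume as the response. Both values were derived by probit analysis.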

[6] = test system: Rattus norvegicus; assay: Ratio of ED50 for acute antiinflammatory activity against carrageenan-induced paw edema in rat to ED50 for chronic antiinflammatory activity against adjuvant-induced arthritis in rat
[7] = test system: Rattus norvegicus; assay: Chronic antiinflammatory activity against adjuvant-induced arthritis in rat assessed as decrease in volume of paw at 10 mg/kg, po administered for 9 days starting 14 days after adjuvant injection and continued until day 22 by therapeutic test; format: functional, organism-based; design: dose 10 mg/kg; outline: as §1
[8] = test system: Rattus norvegicus; assay: Chronic antiinflammatory activity against adjuvant-induced arthritis in rat assessed as decrease in volume of paw at 25 mg/kg, po administered for 9 days starting 14 days after adjuvant injection and continued until day 22 by therapeutic test; format: functional, organism-based; design: dose 25 mg/kg; outline: as §1

O=C(O)CC1CCCc2c1[nH]c1ccccc21 (stereo not drawn)
Activity [1]: inactive

CCCc1cccc2c3c([nH]c12)C(CC)(CC(=O)O)CCC3 (stereo not drawn)
ED50 [2]: 1.1 mg/kg
ED50 [3]: 10.5 mg/kg
ED50 [4]: 24 mg/kg
Ratio ED50 [5]: 24
Ratio [6]: 10

CCC1(CC(=O)O)CCCc2c1[nH]c1ccccc21 (stereo not drawn)
ED50 [2]: 3.3 mg/kg

CCc1cccc2c3c([nH]c12)C(C)(CC(=O)O)CCCC3 (stereo not drawn)
Activity [7]: inactive

COc1ccc2cc([C@H](C)C(=O)O)ccc2c1 [NAPROXEN]
ED50 [2]: 2.1 mg/kg
ED50 [4]: 28 mg/kg
Ratio ED50 [5]: 13

CCc1cccc2c3c([nH]c12)C(C)(CC(=O)O)CC3 (stereo not drawn)
ED50 [2]: > 50 mg/kg

CCCC1(CC(=O)O)OCCc2c1[nH]c1ccccc21 (stereo not drawn) [PRODOLIC ACID]
ED50 [2]: 9 mg/kg
ED50 [3]: 89.9 mg/kg
ED50 [4]: 678 mg/kg
Ratio ED50 [5]: 75

COc1ccc2[nH]c3c(c2c1)CCC(C(=O)O)C3 (stereo not drawn)
ED50 [2]: 20 mg/kg
ED50 [3]: 12.7 mg/kg

CC1(CC(=O)O)CCc2c1[nH]c1ccccc21 (stereo not drawn)
Activity [8]: inactive

COc1ccc2c(c1)c(CC(=O)O)c(C)n2C(=O)c1ccc(Cl)cc1 [INDOMETHACIN]
ED50 [2]: 0.2 mg/kg

CCCCC1C(=O)N(c2ccccc2)N(c2ccccc2)C1=O [PHENYLBUTAZONE]
ED50 [2]: 5.4 mg/kg
ED50 [4]: 100 mg/kg

CCC1(CC(=O)O)CCc2c1[nH]c1ccccc21 (stereo not drawn)
ED50 [2]: 100 mg/kg

O=C(O)C1CCc2c([nH]c3ccc(Cl)cc23)C1 (stereo not drawn)
ED50 [2]: 21.3 mg/kg
ED50 [3]: 10.2 mg/kg

CC1(CC(=O)O)CCCc2c1[nH]c1ccccc21 (stereo not drawn)
Activity [1]: inactive

CCc1cccc2c3c([nH]c12)C(CC)(CC(=O)O)CC3 (stereo not drawn)
ED50 [2]: 6.2 mg/kg

CCCC1(CC(=O)O)CCCc2c1[nH]c1ccccc21 (stereo not drawn)
ED50 [2]: 20 mg/kg

CCCCc1cccc2c3c([nH]c12)C(CC)(CC(=O)O)CCC3 (stereo not drawn)
ED50 [2]: 4.2 mg/kg

CCc1cccc2c3c([nH]c12)C(CC)(CC(=O)O)OCC3 (stereo not drawn) [ETODOLAC]
ED50 [2]: 0.7 mg/kg
ED50 [3]: 10.2 mg/kg
ED50 [4]: 60 mg/kg
Ratio ED50 [5]: 85

CCC1(CC(=O)O)CCCc2c1[nH]c1ccc(OC)cc21 (stereo not drawn)
Activity [8]: inactive

CCc1cccc2c3c([nH]c12)C(CC)(CC(=O)O)CCC3 (stereo not drawn)
ED50 [2]: 1.9 mg/kg

CCC1(CC(=O)O)CCCc2c1[nH]c1c(C(C)C)cccc21 (stereo not drawn)
ED50 [2]: 5.4 mg/kg

O=C(O)C1CCc2c([nH]c3ccccc23)C1 (stereo not drawn)
Activity [1]: inactive

CCc1cccc2c3c([nH]c12)C(CC)(CC(=O)O)CCCC3 (stereo not drawn)
ED50 [2]: > 50 mg/kg
